From PubChem BioAssay
This is a sample that favours compounds with a hit; in the whole collection about 2.7% have one here.
RBBP9 inh: inhibitors of human serine hydrolase RBBP9 | recombinant RBBP9, FP-Rh probe fluorescence polarization | inhibition, % at 7.94 µM | hit rate 0.2% among 220,000;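 active means inhibition above the campaign mean of all tested compounds plus 3 SD, cut at about 14% in these data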;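 further: plate controls were DMSO wells with RBBP9 for no effect and wells lacking RBBP9 protein for full effect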
Target sequence (O75884 whole entry, looked up): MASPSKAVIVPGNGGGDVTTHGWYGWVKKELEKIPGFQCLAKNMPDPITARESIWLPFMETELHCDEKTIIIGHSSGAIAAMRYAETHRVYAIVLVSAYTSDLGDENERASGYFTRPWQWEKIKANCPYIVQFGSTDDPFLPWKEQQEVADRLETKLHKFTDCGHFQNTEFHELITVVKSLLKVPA
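System: RBBP9 protein / Quantity: 2.5 µM RBBP9 dispensing solution, before mixing / Also added: Serine-hydrolase probe FP-Rh, 375 nM pre-mixing / Dosing: 7.94 µM single dose, 0.794% DMSO / Timing: enzyme-compound preincubation 30 min, then probe labeling 45 min, 25 °C / Signal: FP readout at 525/598 nm / Controls: DMSO-treated enzyme wells and wells lacking RBBP9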
L929 necroptosis: blocks zVAD induced death of L929 cells; hit rate 0.38% among 220,000; L929 zVAD necroptosis rescue, ATP luminescence, 24 h; with zVAD 60 µM; viability rescue, % at 10 µM; AID 1377;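 active means activation, scaled between plate controls, above about 75%, limit read from the data; inactive means activation under that limit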;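 further: 0% = zVAD with DMSO and 100% = DMSO alone without zVAD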
TNF necrop inh: inhibitors of TNF-alpha induced necroptosis in Jurkat FADD-/- cells; Jurkat FADD-/- TNF necroptosis rescue, ATP luminescence, 24 h; 0 = TNF only, 100 = no-TNF cells; activation (protection from cell death), % at 10 µM; hit rate 0.068% among 220,000;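 active means activation, meaning protection from cell death, of at least 50% relative to plate controls; inactive means activation below 50%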;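 further: necroptosis triggered by 40 ng/mL TNF-alpha added together with compound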
Wee1 degr inh: inhibitors of human Wee1 degradation; P30291; HeLa Luc-Wee1K328M stability, luciferase luminescence; 100% = proteasome inhibitor MG132 effect; reporter increase, % at 5 µM; hit rate 1.2% among 220,000;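 active means activation above the mean of all tested compounds plus 3 SD, set per screening run, cut at about 8.8% in these data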;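 further: cells exposed to compound for 20 h before luminescence read; 0% = DMSO alone and 100% = MG132 at 30 µM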
p97 inhibitor: human p97 ATPase inhibition. P55072. recombinant p97 ATPase, Kinase-Glo ATP luminescence, 3 h. inhibition, % at 8 µM. hit rate 0.42% among 220,000. AID 1481; in the data active means inhibition above about 15%;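 further: 0% = DMSO vehicle and 100% = wells lacking enzyme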
PfM18AAP inh-1: PfM18AAP enzyme inhibition; recombinant PfM18AAP, H-Glu-NHMec fluorogenic cleavage; inhibition, % at 7.35 µM; hit rate 1.2% among 290,000;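 active means inhibition above the campaign mean inhibition over all tested compounds plus 3 SD, cut at about 28% in these data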;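 further: 0% = plate median of test compound wells and 100% = 2 mM ZnCl2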
RBBP9 confirm: human RBBP9 inhibition, confirmation. shares compounds with RBBP9 inh. recombinant RBBP9, FP-Rh probe fluorescence polarization. inhibition, % at 7.94 µM. hit rate 36% among 410. AID 1537;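 active means inhibition above the hit cutoff derived for the primary screen, cut at about 15% in these data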;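 further: 0% = RBBP9 with DMSO and 100% = wells lacking RBBP9 protein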
PfM18AAP inh-2: confirmation of Plasmodium falciparum M18 aspartyl aminopeptidase inhibitors; hit rate 28% among 2,400; shares compounds with PfM18AAP inh-1; recombinant PfM18AAP, H-Glu-NHMec fluorogenic cleavage; inhibition, % at 7.35 µM;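 active means mean inhibition over replicate wells above the hit cutoff set for the earlier primary screen, cut at about 29% in these data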;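 further: 0% = median of test compound wells and 100% = 2 mM ZnCl2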
CTSL1 counter: counter-screen for PFM18AAP inhibitors: confirmation of human cathepsin L inhibitors; shares compounds with PfM18AAP inh-1; purified cathepsin L1, Z-Leu-Arg-MCA fluorescence; inhibition, % at 5.96 µM; 2,400 tested, under 10 active;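 active means average inhibition across replicates above the hit cutoff set in the earlier primary screen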;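 further: 0% = median of test compound wells and 100% = Z-Phe-Ala-diazomethylketone 1 µM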
Target sequence (P07711 whole entry, looked up): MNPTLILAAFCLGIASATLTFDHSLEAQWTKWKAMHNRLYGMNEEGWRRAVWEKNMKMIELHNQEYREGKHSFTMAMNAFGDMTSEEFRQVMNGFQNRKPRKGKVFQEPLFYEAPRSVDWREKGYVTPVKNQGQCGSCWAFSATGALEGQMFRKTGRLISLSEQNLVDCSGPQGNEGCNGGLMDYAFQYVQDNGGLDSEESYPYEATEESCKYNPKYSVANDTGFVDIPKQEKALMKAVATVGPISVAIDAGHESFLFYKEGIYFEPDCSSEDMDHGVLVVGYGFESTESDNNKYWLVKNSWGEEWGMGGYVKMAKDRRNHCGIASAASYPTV
Starred values were filed as active, the others as inactive; ! = not active in a repeat.

What do the screens show for `Nc1nc(-c2ccco2)c(-c2ccco2)s1`?
RBBP9 inh: 17*; L929 necroptosis: 0; TNF necrop inh: -7; Wee1 degr inh: 0; p97 inhibitor: 20*; PfM18AAP inh-1: 38*; RBBP9 confirm: 10; PfM18AAP inh-2: -49; CTSL1 counter: -4

How did Cc1nn(-c2ccccc2)c(Cl)c1/C=N/NC(=O)CNC(=O)c1ccccc1Cl do in these assays?
RBBP9 inh: 39*; L929 necroptosis: 52; TNF necrop inh: 8; Wee1 degr inh: -1; p97 inhibitor: 2; PfM18AAP inh-1: 0; RBBP9 confirm: 3

Results for COc1ccc(/C=C2/NC(=O)CNC2=O)cc1 ?
PfM18AAP inh-1: -5

What do the screens show for `O=c1[nH]c2ccccc2cc1CN(Cc1ccco1)S(=O)(=O)c1ccccc1`?
PfM18AAP inh-1: 2

Results for CCc1noc(C)c1C(=O)N1CCC(CCC(=O)Nc2cccc(OC)c2)CC1 ?
PfM18AAP inh-1: 0

How did C/C(=N\OC(=O)c1ccc(Cl)cc1)c1nccs1 do in these assays?
RBBP9 inh: 34*; L929 necroptosis: 0; TNF necrop inh: -3; Wee1 degr inh: 1; p97 inhibitor: 1; PfM18AAP inh-1: 5; RBBP9 confirm: 80*

How did CN(CCNC(=O)c1cc2c(=O)n(C)c3ccccc3c2n1C)Cc1ccccc1 do in these assays?
RBBP9 inh: -3; L929 necroptosis: 64; TNF necrop inh: -1; Wee1 degr inh: 0; p97 inhibitor: -5; PfM18AAP inh-1: -12

What do the screens show for `CC(C)=NOC(=O)c1c(C)noc1-c1snnc1C`?
RBBP9 inh: 18*; L929 necroptosis: 1; TNF necrop inh: 4; Wee1 degr inh: 1; p97 inhibitor: 1; PfM18AAP inh-1: -10; RBBP9 confirm: 4

What do the screens show for `O=C(NC(=S)Nc1ccccc1N1CCOCC1)c1ccc(-c2ccccc2F)o1`?
RBBP9 inh: -8; L929 necroptosis: 1; TNF necrop inh: 0; Wee1 degr inh: -3; p97 inhibitor: 2; PfM18AAP inh-1: 2

Results for CCN=c1scc(C)n1/N=C/c1ccc(O)c(O)c1O ?
RBBP9 inh: 34*; L929 necroptosis: 0; TNF necrop inh: -13; Wee1 degr inh: -2; p97 inhibitor: 7; PfM18AAP inh-1: 46*; RBBP9 confirm: 61*; PfM18AAP inh-2: 24; CTSL1 counter: 8

Results for Cc1c2cc(O)c(=O)cc-2oc2cc(O)c(O)cc12 ?
RBBP9 inh: 43*!; L929 necroptosis: 1; TNF necrop inh: -3; Wee1 degr inh: 1; p97 inhibitor: 29*; PfM18AAP inh-1: 29*; RBBP9 confirm: 83*; PfM18AAP inh-2: 42*; CTSL1 counter: -1

How did NC1=NC(=O)CC(C(=O)NCc2ccccc2)S1 (centres undefined) do in these assays?
RBBP9 inh: 14*; L929 necroptosis: 1; TNF necrop inh: -1; Wee1 degr inh: -2; p97 inhibitor: -4; PfM18AAP inh-1: -22; RBBP9 confirm: 9

How did Oc1ccc(-c2cn3c(n2)SCC3)cc1O do in these assays?
RBBP9 inh: 21*; L929 necroptosis: 0; TNF necrop inh: -20; Wee1 degr inh: 0; p97 inhibitor: 13; PfM18AAP inh-1: 73*; RBBP9 confirm: 51*; PfM18AAP inh-2: 65*; CTSL1 counter: -1

What do the screens show for `N#Cc1ccccc1Cn1cc(/C=N/Nc2ccc([N+](=O)[O-])cn2)c2ccccc21`?
RBBP9 inh: -2; L929 necroptosis: 70; TNF necrop inh: -6; Wee1 degr inh: -3; p97 inhibitor: 2; PfM18AAP inh-1: 2

What do the screens show for `O=C1C=C(Nc2ccccc2O)c2ccccc2C1=O`?
RBBP9 inh: -7; L929 necroptosis: 44; TNF necrop inh: -8; Wee1 degr inh: 2; p97 inhibitor: 4; PfM18AAP inh-1: 19

How did O=C(NCc1ccc2c(c1)OCO2)c1cc(COc2c(F)cccc2F)on1 do in these assays?
PfM18AAP inh-1: 2

Results for Cn1cccc1Cc1nnc(SCC(=O)Nc2ccc3c(c2)OCO3)n1CCc1ccccc1 ?
RBBP9 inh: -6; L929 necroptosis: 0; TNF necrop inh: 1; Wee1 degr inh: -1; p97 inhibitor: 3; PfM18AAP inh-1: 2

Results for CC(C)Cc1nnc(NC(=O)CCC(=O)NC2CC2)s1 ?
PfM18AAP inh-1: 0

Results for O=C(Nc1ccccc1O)c1cccc(S(=O)(=O)N2CCOCC2)c1 ?
RBBP9 inh: -4; L929 necroptosis: 1; TNF necrop inh: 0; Wee1 degr inh: -1; p97 inhibitor: 5; PfM18AAP inh-1: 0

What do the screens show for `Cc1ccc(NC(=O)Nc2cccc([N+](=O)[O-])c2)cc1F`?
RBBP9 inh: -14; L929 necroptosis: 13; TNF necrop inh: 2; Wee1 degr inh: -1; p97 inhibitor: 4; PfM18AAP inh-1: 1

What do the screens show for `C/C(=N\NC(=O)Cn1nc(C)cc1C)c1ccc([N+](=O)[O-])cc1`?
RBBP9 inh: 0; L929 necroptosis: 1; TNF necrop inh: 2; Wee1 degr inh: 0; p97 inhibitor: -5; PfM18AAP inh-1: -18

What do the screens show for `COCCN=c1scc(-c2cccs2)n1/N=C/c1ccc(O)c(O)c1O`?
RBBP9 inh: 36*; L929 necroptosis: 2; TNF necrop inh: -9; Wee1 degr inh: -3; p97 inhibitor: 2; PfM18AAP inh-1: 42*; RBBP9 confirm: 63*; PfM18AAP inh-2: 12; CTSL1 counter: 4

What do the screens show for `Cc1cc(C(=O)N/N=C/c2ccc(O)c(O)c2O)c(C)n1-c1ccccc1`?
RBBP9 inh: 18*; L929 necroptosis: 3; TNF necrop inh: -3; Wee1 degr inh: 1; p97 inhibitor: 11; PfM18AAP inh-1: 49*; RBBP9 confirm: 73*; PfM18AAP inh-2: 18; CTSL1 counter: -3

What do the screens show for `Oc1ccc(O)c(-c2cnns2)c1`?
RBBP9 inh: 18*; L929 necroptosis: 0; TNF necrop inh: -12; Wee1 degr inh: 5; p97 inhibitor: 5; PfM18AAP inh-1: 86*; RBBP9 confirm: 55*; PfM18AAP inh-2: 90*; CTSL1 counter: 1

What do the screens show for `N#C/C(=C\c1cc(O)c(O)c(O)c1)C(N)=O`?
RBBP9 inh: 18*; L929 necroptosis: 0; TNF necrop inh: -1; Wee1 degr inh: 0; p97 inhibitor: 5; PfM18AAP inh-1: 60*; RBBP9 confirm: 20*; PfM18AAP inh-2: 26; CTSL1 counter: 1
